Screens (PubChem)
In the library only some 3.1% were active in any assay of this set; here they are far more common.
Apaf-1 inh – inhibitors of human Apaf-1 apoptosome; O14727; reconstituted apoptosome caspase-3 activity, DEVD-Rh110 fluorescence; inhibition, % at 20 µM; 0.71% of 330,000 active; AID 489030; active means inhibition of at least 40% at 20 µM;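 further: plate controls were DMSO wells for no effect and DEVD-CHO caspase inhibitor wells for full effect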
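Assay system: Apoptosome proteins | Medium: pH 7.5 Hepes buffer with CHAPS, BSA, DTT | Also added: Cytochrome c and DEVD-Rh110 substrate | Times: 30 min plus 50 min, RT | Detection: Rhodamine 110 fluorescence at Ex 480/Em 540 nm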
MEKK2 WT-MEK5 – raises or lowers MEK5 binding to wildtype human MEKK2 PB1 domain. bead flow cytometry, Alexa488-MEK5 binding to MEKK2 WT; actives lie on both sides. binding response (% of control), % at 10 µM. 1.1% of 290,000 active. AID 1531; in the data active means binding response below about 67% or above about 130%
MEKK3 PB1 HTS – modulators (inhibitors or enhancers) of MEK5 binding to human MEKK3 PB1 domain | Q99759 | bead-based flow cytometry, Alexa488-MEK5 binding to MEKK3; actives lie on both sides; 0 = blocked by unlabeled MEK5, 100 = vehicle | binding response (% of control), % at 10 µM | 1.4% of 290,000 active;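 active means binding response more than 3 SD above or below the average of its plate-row segment, actives on both sides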;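 further: Alexa488 bead fluorescence after subtracting the streptavidin-only scavenger bead signal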
UBC13 polyUb – human UBC13 polyubiquitination inhibition; P61088; UBC13 polyubiquitin chain formation, TR-FRET; inhibition, % at 20 µM; 0.47% of 330,000 active; AID 485273; in the data active means inhibition above about 45%, passing the limit was not always enough
MEKK2 mut-MEK5 – signal of MEK5 binding to mutant human MEKK2 PB1 domain. bead flow cytometry, Alexa488-MEK5 binding to MEKK2 mutant. percent response, % at 10 µM. 0.35% of 290,000 active. AID 1530; in the data active means percent response above about 24%, passing the limit was not always enough
PREPL inhibitor – inhibits the human prolyl oligopeptidase-like enzyme | recombinant PREPL, fluorescence polarization activity-based probe | inhibition, % at 5.96 µM | 0.68% of 320,000 active | Q4J6C6; in the data active means inhibition above about 43%;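 further: 0% = enzyme with DMSO and 100% = wells lacking enzyme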
Target sequence (Q4J6C6 whole entry, looked up): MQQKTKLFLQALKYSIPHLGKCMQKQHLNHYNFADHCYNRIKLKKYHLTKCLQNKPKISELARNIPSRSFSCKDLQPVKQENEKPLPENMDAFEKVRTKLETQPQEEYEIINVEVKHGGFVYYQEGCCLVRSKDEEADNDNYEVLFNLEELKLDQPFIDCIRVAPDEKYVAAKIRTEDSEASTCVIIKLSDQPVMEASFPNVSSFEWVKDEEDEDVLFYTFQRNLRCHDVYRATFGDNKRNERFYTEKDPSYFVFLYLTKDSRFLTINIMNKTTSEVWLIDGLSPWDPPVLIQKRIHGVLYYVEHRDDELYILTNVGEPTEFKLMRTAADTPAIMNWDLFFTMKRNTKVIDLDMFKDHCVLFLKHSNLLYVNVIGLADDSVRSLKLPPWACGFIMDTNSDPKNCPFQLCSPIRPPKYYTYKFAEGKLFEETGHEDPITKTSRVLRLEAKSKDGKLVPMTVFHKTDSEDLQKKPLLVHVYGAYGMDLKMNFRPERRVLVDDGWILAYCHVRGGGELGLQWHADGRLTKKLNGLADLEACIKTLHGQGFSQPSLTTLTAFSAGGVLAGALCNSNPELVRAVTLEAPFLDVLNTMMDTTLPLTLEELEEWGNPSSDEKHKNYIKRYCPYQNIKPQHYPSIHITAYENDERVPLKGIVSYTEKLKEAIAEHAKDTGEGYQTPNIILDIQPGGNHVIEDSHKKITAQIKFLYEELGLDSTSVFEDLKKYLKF
MEKK2wt confirm – raises or lowers MEK5 binding to wildtype human MEKK2, retest. shares compounds with MEKK3 PB1 HTS. bead flow cytometry, Alexa488-MEK5 binding to MEKK2 WT; actives lie on both sides. binding response (% of control), % at 10 µM. 2.4% of 5,900 active. AID 1892; in the data active means binding response below about 16% or above about 210%; inactive means in between
MEKK2mut-MEK5 – signal of MEK5 binding to mutant human MEKK2, retest. shares compounds with MEKK3 PB1 HTS. bead flow cytometry, Alexa488-MEK5 binding to MEKK2 mutant. percent response, % at 10 µM. 2% of 5,900 active; in the data active means percent response mostly above about 71%, no sharp cut-off; inactive means mostly below about 38%;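 further: higher means compound restores mutant binding toward wildtype level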
MEKK3-MEK5 inh – confirmation of inhibitors of MEK5 binding to human MEKK3; shares compounds with MEKK3 PB1 HTS; 1.8% of 5,900 active; bead flow cytometry, Alexa488-MEK5 binding to MEKK3; hits give low values; binding response (% of control), % at 10 µM;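 active means binding response below 72% of control, or above a set upper limit, though filed actives all read lower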;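 further: 100% = DMSO only wells and 0% = binding blocked by excess unlabeled MEK5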
An asterisk follows results filed as active; i = inactive; / = not tested or not shown; [ ] = remark or other dose.

SMILES	Apaf-1 inh	MEKK2 WT-MEK5	MEKK3 PB1 HTS	UBC13 polyUb	MEKK2 mut-MEK5	PREPL inhibitor	MEKK2wt confirm	MEKK2mut-MEK5	MEKK3-MEK5 inh
O=C(NNc1nc(-c2ccccc2)cs1)c1cccs1	1	76	69*[inhibitor]	-9	-35	6	100	0	104
O=C(Nc1nnc(-c2ccccc2Cl)s1)C1CCN(S(=O)(=O)c2ccc(Cl)cc2)CC1	7	100	140*	0	0	-1	101	0	101
COc1ccccc1S(=O)(=O)Cc1ccc(C(=O)NCCN2CCCCCC2)o1	18	135*	102	12	19	10	142	27	108
CCn1cc(CN2CCC(C(=O)Nc3cccc(-c4cccc(F)c4)c3)CC2)cn1	12	128	103	6	11	-32	/	/	/
CC1(C)Cc2cccc(OCC(=O)N3CCN(c4cccc(Cl)c4)CC3)c2O1	15	/	/	6	/	31	/	/	/
Cc1cc(C)c2oc(C(=O)Nc3ccc(S(=O)(=O)N4CCCC(C)C4)cc3)cc(=O)c2c1 (centres undefined)	-2	104	124	-7	-1	3	/	/	/
O=C(CNC(=O)c1ccccc1)N/N=C/C=C/c1ccccc1	2	92	98	-10	-1	-5	/	/	/
CCOC(=O)C(NC(=O)c1ccccc1)(OCc1ccccc1)C(F)(F)F (centres undefined)	11	106	159*	2	4	5	104	-1	108
CCOc1ccccc1N(CC(=O)NC1CCCCC1)S(=O)(=O)c1ccccc1	27	98	101	0	-1	-9	/	/	/
CC1C(=O)N2CCCc3cc(S(=O)(=O)N4CCN(c5cccc(Cl)c5)CC4)cc1c32 (centres undefined)	12	/	/	-9	/	-16	/	/	/
O=C(O)C(Cc1cc(Cl)ccc1Cl)Sc1nc2ccccc2[nH]1 (centres undefined)	-11	129	135*	0	25	-12	98	-13	96
Cc1cc(C)nc(-n2nc(C)c(Br)c2Nc2ccc(Br)cc2)n1	19	95	100	2	1	6	/	/	/
CC(C)(C)c1n[nH]c(=S)n(/N=C/c2cccs2)c1=O	9	109	147*	-9	0	-7	104	15	104
c1ccc(-c2csc(NC3CCCCC3)n2)cc1	19	103	103	3	1	15	/	/	/
Cc1c(C(O)CN2CCN(Cc3ccc4c(c3)OCO4)CC2)c2ccccc2n1C (centres undefined)	-1	108	103	5	6	37	/	/	/
O=C(CSc1cc(Cl)ccc1Cl)NCCN1C(=O)CSC1=O	-7	/	/	18	/	11	/	/	/
Cc1nc2sc3c(=O)[nH]nnc3c2c(C)c1Br	8	104	101	-6	2	2	/	/	/
NCC12CC3CC(C1)CC(c1ccc(Br)cc1)(C3)C2	11	153*	110	40	21	-121	133	22	101
O=C(CN1CCN(S(=O)(=O)c2ccc(Br)cc2)CC1)N/N=C/c1ccco1	3	108	162*	2	1	6	103	5	100
CC(c1ccccc1)n1c(N2CCN(C)CC2)nc2c1c(=O)[nH]c(=O)n2C (centres undefined)	14	104	105	0	0	-1	/	/	/
O=C(NCCNC(=O)c1ccco1)c1ccco1	2	99	99	-6	2	17	/	/	/
CCCCN(CC(O)COc1cccc(C)c1)CC(O)COc1cccc(C)c1 (centres undefined)	20	121	107	8	1	-32	/	/	/
Cc1ccc(-c2nnc(-n3nc(C)cc3C)c3ccccc23)cc1	-1	104	137*	-3	0	10	95	-5	100
COc1cccc(CNc2cc(C)ccn2)c1O	-18	100	100	10	27*	15	97	-10	98
OC(CN1CCCCC1)Cn1c2ccccc2c2cc(Br)ccc21 (centres undefined)	18	161*	114	20	35*	9	157	27	108
SMILES	Apaf-1 inh	MEKK2 WT-MEK5	MEKK3 PB1 HTS	UBC13 polyUb	MEKK2 mut-MEK5	PREPL inhibitor	MEKK2wt confirm	MEKK2mut-MEK5	MEKK3-MEK5 inh
CC(C)(CS(=O)(=O)[O-])NC(=O)CC[N+](C)(C)CCO	i	95	65*[inhibitor]	-30	-35	0	103	-31	86
CCOC(=O)C1=C(C)Nc2sc(C(=O)c3ccc(C)cc3)c(N)c2C1c1ccc(C(=O)OC)cc1 (centres undefined)	7	109	149*	14	1	0	98	-3	101
N#Cc1ccccc1NC(=O)CN(Cc1ccccc1)Cc1ccccc1	20	96	102	2	-3	-9	/	/	/
COc1ccc(CCNCC2C(Oc3ccc(Cl)cc3)C(=O)N2c2ccccc2C)cc1OC (centres undefined)	15	155*	106	8	32	17	126	12	102
COc1ccc(-c2nnn(CC(=O)NC3CCCc4ccccc43)n2)cc1OC (centres undefined)	-3	115	122*	4	5	-7	102	1	100
Cc1csc2c(N3CCN(C(=O)c4ccc(C(C)(C)C)cc4)CC3)ncnc12	22	124	131*	4	22	0	109	1	104
Cc1ccc(C(=O)CNc2cc(C)ccc2C)cc1	10	102	106	-6	0	11	/	/	/
COc1ccccc1CNC(=O)CN(c1cccc([N+](=O)[O-])c1)S(C)(=O)=O	-6	-2.0*[inhibitor]	1.0*[inhibitor]	4	-22	-6	96	-11	97
O=C(CN1C(=O)NC2(CCCCC2)C1=O)Nc1ccccc1N1CCCC1	6	/	/	0	/	21	/	/	/
O=C(/C=C/c1ccccc1Cl)Nc1ccc(-c2nnc3n2CCCCC3)cc1	8	102	137*	20	1	0	103	5	107
CCN(CC)CCN(C(=O)c1ccc(Br)s1)c1nc2cc3c(cc2s1)OCCO3	-5	138*	103	18	19	8	129	26	104
COc1ccccc1N1CCN(C(=O)Nc2cccc(Cl)c2)CC1	-9	98	95	0	3	1	/	/	/
CCC1CCCCN1CCCNC(=O)C1CCCN(c2ncnc3c2nc2n3CCCCC2)C1 (centres undefined)	11	99	96	35	3	13	/	/	/
